Results taken from ChEMBL document CHEMBL1126800, “Preparation of substituted N-phenyl-4-aryl-2-pyrimidinamines as mediator release inhibitors” (J Med Chem, 1993).

Experiments:
Homo sapiens [1] = organism: Homo sapiens; experiment: In vitro inhibition of histamine release from human basophils; H= Compound interfered with the histamine assay; type: functional, organism-based
In short: (§1)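 Human basophils separated from leukocytes were incubated with test compound, then challenged with anti-IgE or antigen (Lichtenstein method). Histamine release was measured against controls and blanks. IC50 is the concentration lowering histamine release by 50%.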

Homo sapiens [2] = organism: Homo sapiens; experiment: In vitro inhibition of histamine release from human basophils; type: functional, organism-based; details: Homo sapiens; in short: as §1
Mus musculus = experiment: Tested for in vivo activity in mouse by passive cutaneous anaphylaxis (PCA) test; type: functional; details: read-out: ID50 (the source's name)
In short: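 Mouse passive cutaneous anaphylaxis test with oral dosing of compound. Read at times of […] after dosing. Value expressed as ID50 in mg/kg.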

Homo sapiens [3] = organism: Homo sapiens; experiment: Tested for in vitro cell leukotriene C4 release inhibition by radioimmunoassay; type: functional, organism-based
In short: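 Basophils were incubated with compound and challenged. LTC4 release was measured by radioimmunoassay, with duplicate samples processed per the [3H] LTC4 RIA kit procedure. Histamine release was measured simultaneously on a second portion of the same cells. IC50 is from n = 5.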

[4] = Tested for toxic concentration in mice; type: ADME, organism-based; details: mouse, in vivo

SMILES | IC50 (Homo sapiens [2]) [µM] | also measured
CNc1ccc(Nc2nccc(-c3ccncc3)n2)cc1.Cl.Cl |  | IC50 (Homo sapiens [1]): Compound interfered with the histamine assay
c1ccc(-c2nccc(-c3ccncc3)n2)cc1 | 13.9 | 
Nc1ccc(Nc2nccc(-c3cccnc3)n2)cc1 | 2.8 | 
Nc1ccc(Nc2nccc(-c3ccccn3)n2)cc1 | 1.5 | 
Nc1ccc(Nc2nccc(-c3ccncc3)n2)cc1 | 2.9 | 
c1cncc(-c2ccnc(Nc3cccc(-n4ccnc4)c3)n2)c1 | 0.2 | 
Clc1cccc(Nc2nccc(-c3cccnc3)n2)c1 | 1.5 | 
Cc1ccsc1-c1ccnc(Nc2ccc(N(C)C)cc2)n1 | 1.8 | 
CCc1ccc(Nc2nccc(-c3ccccn3)n2)cc1 | 2.1 | 
Fc1cccc(F)c1Nc1nccc(-c2cccnc2)n1 | 21 | 
c1ccc(Nc2nccc(-c3ccco3)n2)cc1 | 32 | 
Cc1cc(C)cc(Nc2nccc(-c3ccco3)n2)c1 | 0.7 | 
COc1ccc(Nc2nccc(-c3ccsc3)n2)cc1 | 15.6 | 
COc1ccc(Nc2nccc(-c3ccccn3)n2)cc1 | 8.3 | 
Oc1ccccc1Nc1nccc(-c2cccnc2)n1 | 23.5 | 
CCc1cccc(Nc2nccc(-c3ccncc3)n2)c1 | 10.6 | 
c1cc(Nc2nccc(-c3cccs3)n2)cc(-n2ccnc2)c1 | 0.3 | 
Fc1ccc(Nc2nccc(-c3ccncc3)n2)cc1 | 1.9 | 
COc1cccc(Nc2nccc(-c3ccc(C)o3)n2)c1 | 1.5 | 
CCN(CC)CCCOc1ccc(Nc2nccc(-c3ccncc3)n2)cc1 | 1.3 | 
c1ccc(Nc2nccc(-c3cccs3)n2)cc1 | 31.7 | 
CC(C)(C)c1ccc(Nc2nccc(-c3cccnc3)n2)cc1 | 0.6 | 
CC(=O)N(C)c1ccc(Nc2nccc(-c3cccnc3)n2)cc1 | 0.9 | 
COc1ccc(Nc2nccc(-c3ccncc3)n2)cc1 | 4.2 | 

SMILES | IC50 (Homo sapiens [2]) [µM] | also measured
Cc1cccc(Nc2nccc(-c3ccccn3)n2)c1 | 0.7 | 
c1cc(Nc2nccc(-c3ccncc3)n2)cc(OCCn2ccnc2)c1 | 0.2 | 
CC1CCN(c2ccc(Nc3nccc(-c4cccs4)n3)cc2)CC1 | 0.4 | 
CN(C)c1cccc(Nc2nccc(-c3ccncc3)n2)c1 | 3.7 | 
CCOC(=O)C(=O)N(c1ccccc1)c1nccc(-c2ccncc2)n1 | 2.2 | 
Cc1cn(-c2ccc(Nc3nccc(-c4ccncc4)n3)cc2)cn1 | > 3 | 
Cc1cc(-c2ccnc(Nc3ccc(N(C)C)cc3)n2)c(C)o1 | 4.9 | 
Cc1cccc(Nc2nccc(-c3c[nH]c4ccccc34)n2)c1 | 2.2 | 
CNc1ccc(Nc2nccc(-c3cccnc3)n2)cc1 | 2.1 | 
CC(=O)c1cccc(Nc2nccc(-c3cccnc3)n2)c1 | 4.1 | 
CCc1ccc(Nc2nccc(-c3ccnc4ccccc34)n2)cc1 | 4 | 
COc1cccc(Nc2nccc(-c3cc(C)oc3C)n2)c1 | 5.8 | 
NS(=O)(=O)c1ccc(Nc2nccc(-c3ccncc3)n2)cc1 | 5.1 | 
Cc1cccc(Nc2nccc(-c3ccc(C)s3)n2)c1 | 1.4 | 
CN(C)c1ccc(Nc2nccc(-c3cccnc3)n2)cc1 | 2.8 | 
CCN(CC)c1ccc(Nc2nccc(-c3ccc(C)o3)n2)cc1 | 28 | 
c1ccc(Nc2nccc(-c3cccnc3)n2)cc1 | 0.9 | 
c1cc(Nc2nccc(-c3cccnc3)n2)cc(OCCn2ccnc2)c1 | 0.1 | 
CC(C)N(CCOc1ccc(Nc2nccc(-c3cccnc3)n2)cc1)C(C)C | 4.6 | 
c1ccc(-c2ccnc(Nc3cccc(-n4ccnc4)c3)n2)nc1 | 0.3 | ED50 (Mus musculus): 50 mg/kg; IC50 (Homo sapiens [3]): 0.205 µM; LD50 [4]: 800 mg/kg
COc1cccc(Nc2nccc(-c3cc4ccccc4o3)n2)c1 | 2.8 | 
Cc1cc(-c2ccco2)nc(Nc2ccc(N(C)C)cc2)n1 | 5.9 | 
Cc1cc(-c2ccccn2)nc(Nc2ccc(N(C)C)cc2)n1 | 31.9 | 
COc1ccc(Nc2nccc(-c3cc[n+](C)cc3)n2)cc1 | 33.3 | 

SMILES | IC50 (Homo sapiens [2]) [µM] | also measured
CCN(CC)CCOc1ccc(Nc2nccc(-c3cccnc3)n2)cc1 | 0.2 | 
c1ccc(-c2ccnc(Nc3cccc(OCCn4ccnc4)c3)n2)nc1 | 0.4 | 
COc1cccc(Nc2nccc(-c3ccco3)n2)c1 | 0.4 | 
CCOC(=O)c1cccc(Nc2nccc(-c3ccccn3)n2)c1 | 3 | 
CCc1ccc(Nc2nccc(-c3cnccn3)n2)cc1 | 1.9 | 
CCc1cccc(Nc2nccc(-c3ccsc3)n2)c1 | 1.1 | 
CC(=O)Nc1ccc(Nc2nccc(-c3ccccn3)n2)cc1 | 1.5 | 
CC(=O)Nc1cccc(Nc2nccc(-c3ccccn3)n2)c1 | 0.3 | 
COc1cccc(Nc2nc(C)cc(-c3ccncc3)n2)c1 | > 24 | 
CC1CCN(c2cccc(Nc3nccc(-c4cccs4)n3)c2)CC1 | 3.5 | 
CCN(CC)CCOc1ccccc1Nc1nccc(-c2cccnc2)n1 | > 6 | 
CC1CCN(C(=O)COc2ccc(Nc3nccc(-c4ccncc4)n3)cc2)CC1 | 0.3 | 
CCN(CC)c1ccc(Nc2nccc(-c3ccco3)n2)cc1 | 8.7 | 
CN(C)c1ccc(Nc2nccc(-c3ccsc3)n2)cc1 | 2.1 | 
COc1ccc(N(C)c2nccc(-c3ccncc3)n2)cc1 | > 24 | 
c1cc(Nc2nccc(-c3ccco3)n2)cc(OCCn2ccnc2)c1 | 0.2 | 
CC1CCN(c2ccc(Nc3nccc(-c4ccccn4)n3)cc2)CC1 | 1.9 | 
CCOC(=O)c1cccc(Nc2nccc(-c3cccnc3)n2)c1 | 10.5 | 
COc1cccc(Nc2nccc(-c3sccc3C)n2)c1 | > 24 | 
COc1ccccc1Nc1nccc(-c2cccnc2)n1 | 9.8 | 
NS(=O)(=O)c1cccc(Nc2nccc(-c3cccnc3)n2)c1 | 0.2 | 
c1csc(-c2ccnc(Nc3ccc(-n4ccnc4)cc3)n2)c1 | 4.3 | 
CCN(CC)CCOc1cccc(Nc2nccc(-c3ccccn3)n2)c1 | 1.2 | 
Cc1cc(-c2ccncc2)nc(Nc2cccc(N(C)C)c2)n1 | > 24 | 

SMILES | IC50 (Homo sapiens [2]) [µM] | also measured
CCN(CC)CCOc1ccc(Nc2nccc(-c3ccncc3)n2)cc1 | 0.2 | 
CC1CCN(c2cccc(Nc3nccc(-c4ccco4)n3)c2)CC1 | 5 | 
c1cc(Nc2nccc(-c3ccco3)n2)cc(-n2ccnc2)c1 | 0.8 | 
Cc1cc(-c2ccc(C)s2)nc(Nc2ccccc2)n1 | 24.8 | 
Cc1cc(C)cc(Nc2ncc(C)c(-c3cccnc3)n2)c1 | > 24 | 
Fc1cccc(Nc2nccc(-c3ccccn3)n2)c1 | 1 | 
CCN(CC)CCOc1cccc(Nc2nccc(-c3cccnc3)n2)c1 | 2.9 | 
CC(=O)Nc1cccc(Nc2nccc(-c3cccnc3)n2)c1 | 3.6 | 
Cc1cc(-c2ccnc(Nc3ccccc3)n2)c(C)o1 | 2 | 
CCN(CC)CCOc1ccc(Nc2nccc(-c3ccco3)n2)cc1 | 1.3 | 
COc1ccc(Nc2nccc(-c3cccnc3)n2)cc1 | 1.7 | 
Cc1cccc(Nc2nccc(-c3ccncc3)n2)c1 | 8.8 | 
CN(C)CCCOc1ccc(Nc2nccc(-c3cccnc3)n2)cc1 | 0.6 | 
CC1CCN(c2ccc(Nc3nccc(-c4cccnc4)n3)cc2)CC1 | 0.5 | 
Cc1cc(C)cc(Nc2nccc(-c3cccnc3)n2)c1 | 0.8 | 
CCc1ccc(Nc2nccc(-c3ccncc3)n2)cc1 | 7.7 | 
CC(=O)N(C)c1ccc(Nc2nccc(-c3ccccn3)n2)cc1 | 1.8 | 
c1ccc(Nc2nccc(-c3ccncc3)n2)cc1 | 0.9 | 
Cc1cccc(Nc2nccc(-c3ccc[nH]3)n2)c1 | 8.5 | 
Cc1cc(C)cc(Nc2nccc(-c3ccccn3)n2)c1 | 0.1 | 
Cc1ccc(Nc2nccc(-c3ccccn3)n2)cc1C | 5.9 | 
Cc1cc(C)cc(Nc2nccc(-c3cc(C)oc3C)n2)c1 | 4.1 | 
CCN(CC)c1ccc(Nc2nccc(-c3cc(C)oc3C)n2)cc1 | > 24 | 
CN(C)c1cccc(Nc2nccc(-c3ccccn3)n2)c1 | 0.4 | 

SMILES | IC50 (Homo sapiens [2]) [µM] | also measured
COc1cccc(Nc2nccc(-c3ccc(C)s3)n2)c1 | 2.3 | 
NS(=O)(=O)c1ccc(Nc2nccc(-c3ccccn3)n2)cc1 | 4.6 | 
CN(C)CCOc1ccc(Nc2nccc(-c3cccnc3)n2)cc1 | 0.7 | 
COc1cccc(Nc2nccc(-c3ccncc3)n2)c1 | 0.4 | 
c1ccc(Nc2nccc(-c3c[nH]c4ccccc34)n2)cc1 | 3 | 
Cc1ccc(-c2ccnc(Nc3cccc(N(C)C)c3)n2)s1 | 5.7 | 
COc1cccc(Nc2nccc(-c3cccnc3)n2)c1 | 0.3 | 
CCc1cccc(Nc2nccc(-c3ccccn3)n2)c1 | 1.4 | 
FC(F)(F)c1cc(Nc2nccc(-c3ccncc3)n2)ccc1-n1ccnc1 | 0.4 | 
CN(C)c1ccc(Nc2nccc(-c3ccco3)n2)cc1 | 1.9 | 
c1cc(Nc2nccc(-c3cccs3)n2)cc(OCCn2ccnc2)c1 | 0.1 | 
Cc1cccc(Nc2nccc(-c3ccsc3)n2)c1 | 3.8 | 
Cc1cc(-c2ccncc2)nc(Nc2ccc(N(C)C)cc2)n1 | > 24 | 
Cc1cc(C)cc(Nc2nccc(-c3cccs3)n2)c1 | 4.3 | 
c1cncc(-c2ccnc(Nc3ccc(-n4ccnc4)cc3)n2)c1 | 1.3 | 
COc1ccc(N(C)c2nccc(-c3cccnc3)n2)cc1 | > 24 | 
COc1ccc(Nc2nccc(-c3cccs3)n2)cc1 | 3.9 | 
Cc1ccccc1Nc1nccc(-c2ccncc2)n1 | 3.9 | 
Cc1cccc(Nc2nccc(-c3cccs3)n2)c1 | 0.3 | 
Oc1ccc(Nc2nccc(-c3ccncc3)n2)cc1 | 3.3 | 
CN(C)c1ccc(Nc2nccc(-c3ccncc3)n2)cc1 | 3.7 | 
CN(C)c1ccc(Nc2nccc(-c3ccccn3)n2)cc1 | 3.3 | 
